In brackets after ≈: the same amount, converted by molar mass.
Columns and labels:
Assay type in all cases: functional
Escherichia coli [1] = test: Antibacterial activity against Escherichia coli K12 PhoU wild type W3110 assessed as cell count in stationary phase at 3 ug/ml after 1 week
Outline: (§1)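 Log-phase or stationary-phase cultures were exposed to ampicillin (100 μg/ml) or norfloxacin (3 μg/ml) in MOPS minimal medium, pH 5.0, at 37°C without shaking, for 5 h to 10 days. Aliquots were saline-washed and plated on LB for CFU/ml.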

Escherichia coli [2] = test: Antibacterial activity against Escherichia coli K12 PhoU wild type W3110 at 4 ug/ml after 48 hrs by disc diffusion method
Outline: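 Kirby-Bauer disc assay. Log-phase LB culture (10⁸ bacteria) was spread for confluent growth on LB agar. 7 mm nitrocellulose discs soaked in antibiotic at the listed concentrations were laid on the agar. Inhibition zone diameter (mm) was measured after 48 h at 37°C.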

Escherichia coli [3] = test: Antibacterial activity against Escherichia coli K12 mutant JHU313 containing plasmid vector after 16 hrs by serial dilution method; conditions: K12, 16 h
Outline: (§2)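 Twofold serial antibiotic dilutions in LB broth were seeded with 10⁶–10⁷ bacteria/ml from log-phase culture and incubated 16 h at 37°C. MIC was taken as the lowest concentration with no visible growth. MBC was taken as the concentration giving a 100-fold CFU drop from the inoculum.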

Escherichia coli [4] = test: Antibacterial activity against Escherichia coli K12 mutant JHU313 after 16 hrs by serial dilution method; conditions: K12, 16 h; outline: as §2
Escherichia coli [5] = test: Antibacterial activity against Escherichia coli K12 containing PhoU mutant assessed as cell count in stationary phase at 3 ug/ml after 5 days; outline: as §1
Escherichia coli [6] = test: Antibacterial activity against Escherichia coli K12 containing PhoU mutant assessed as cell count in log phase at 3 ug/ml after 5 days; outline: as §1
Escherichia coli [7] = test: Antibacterial activity against Escherichia coli K12 PhoU wild type W3110 after 16 hrs by serial dilution method; conditions: K12, 16 h
Outline: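 Serial twofold antibiotic dilutions in LB broth; log-phase inoculum 10⁶ to 10⁷ bacteria/ml; 16 h at 37°C. MIC was the lowest concentration with no visible growth. MBC was the concentration giving a 100-fold CFU drop below the seeded inoculum.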

Escherichia coli [8] = test: Antibacterial activity against Escherichia coli K12 mutant JHU313 containing plasmid vector at 2 ug/ml after 48 hrs by disc diffusion method
Outline: (§3)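 Kirby-Bauer disc assay: log-phase LB culture was spread on LB agar for confluent growth. 7-mm nitrocellulose discs were soaked in antibiotic at the listed concentration and placed on the agar. After 48 h at 37°C, the diameter of the inhibition zone was measured in mm.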

Escherichia coli [9] = test: Antibacterial activity against Escherichia coli K12 containing deletion deltaphoU mutant assessed as cell count in stationary phase at 3 ug/ml after 5 hrs
Outline: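 Log-phase or stationary-phase cultures of the ΔphoU deletion mutant (Datsenko–Wanner construction) were exposed to norfloxacin 3 μg/ml in MOPS minimal medium, pH 5.0, at 37°C without shaking, for up to 10 days. Sampled aliquots were washed in saline and plated on LB agar for CFU/ml.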

Escherichia coli [10] = test: Antibacterial activity against Escherichia coli K12 mutant JHU313 containing plasmid PhoU after 16 hrs by serial dilution method; conditions: K12, 16 h; outline: as §2
Escherichia coli [11] = test: Antibacterial activity against Escherichia coli K12 PhoU wild type W3110 assessed as cell count in log phase at 3 ug/ml after 5 hrs; outline: as §1
Escherichia coli [12] = test: Antibacterial activity against Escherichia coli K12 containing PhoU mutant assessed as cell count in log phase at 3 ug/ml after 3 days; outline: as §1
Escherichia coli [13] = test: Antibacterial activity against Escherichia coli K12 containing PhoU mutant assessed as cell count in stationary phase at 100 ug/ml after 1 day; outline: as §1
Escherichia coli [14] = test: Antibacterial activity against Escherichia coli K12 PhoU wild type W3110 assessed as cell count in log phase at 100 ug/ml after 5 hrs
Outline: (§4)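 Log-phase or stationary-phase cultures exposed to ampicillin 100 μg/ml in MOPS minimal medium (pH 5.0) at 37°C without shaking, for 5 h up to 10 days. Aliquots were taken at each time point, washed in saline and plated on LB plates for viable CFU/ml.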

Escherichia coli [15] = test: Antibacterial activity against Escherichia coli K12 containing deletion deltaphoB mutant assessed as cell count in log phase at 100 ug/ml after 24 hrs
Outline: (§5)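 Deletion mutants were made by the Datsenko–Wanner method. Log-phase or stationary-phase cultures were exposed to ampicillin at 100 μg/ml. CFU/ml was determined at the start and after 5, 24 and 72 h of exposure.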

Escherichia coli [16] = test: Antibacterial activity against Escherichia coli K12 containing deletion deltaphoU mutant assessed as cell count in log phase at 100 ug/ml after 5 hrs
Outline: (§6)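 Wild-type W3110-derived deletion mutants were made by the Datsenko–Wanner method. Log-phase or stationary-phase cultures were exposed to ampicillin 100 μg/ml in MOPS minimal medium at pH 5.0, at 37°C without shaking. Aliquots were taken at set times, washed in saline and plated on LB for viable CFU/ml.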

Escherichia coli [17] = test: Antibacterial activity against Escherichia coli K12 containing deletion deltaphoR mutant assessed as cell count in stationary phase at 100 ug/ml after 5 hrs; outline: as §6
Escherichia coli [18] = test: Antibacterial activity against Escherichia coli K12 mutant JHU313 containing plasmid vector at 100 ug/ml after 48 hrs by disc diffusion method; outline: as §3
Escherichia coli [19] = test: Antibacterial activity against Escherichia coli K12 containing PhoU mutant assessed as cell count in stationary phase at 100 ug/ml after 5 hrs; outline: as §1
Escherichia coli [20] = test: Antibacterial activity against Escherichia coli K12 containing deletion deltaphoB mutant assessed as cell count in stationary phase at 100 ug/ml after 24 hrs; outline: as §5
Escherichia coli [21] = test: Antibacterial activity against Escherichia coli K12 containing deletion deltaphoBR mutant assessed as cell count in stationary phase at 100 ug/ml after 24 hrs; outline: as §5
Escherichia coli [22] = test: Antibacterial activity against Escherichia coli K12 mutant JHU313 containing plasmid vector at 25 ug/ml after 48 hrs by disc diffusion method
Outline: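 Kirby-Bauer paper-disc assay: log-phase E. coli (10⁸ bacteria) grown in LB broth, spread on LB agar for confluent growth; 7 mm nitrocellulose discs soaked with antibiotic solution at the listed concentration (μg/ml) placed on surface; incubated 37°C for 48 h; diameter of growth-inhibition zone measured in mm. Strain is the phoU transposon mutant transformed by electroporation with empty vector control.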

Escherichia coli [23] = test: Antibacterial activity against Escherichia coli K12 PhoU wild type W3110 at 1.5 ug/ml after 48 hrs by disc diffusion method
Outline: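 Kirby-Bauer disc assay. Log-phase LB broth culture (10⁸ bacteria) was spread on LB agar for confluent growth. 7 mm nitrocellulose discs soaked in antibiotic solution at the listed concentration were placed on the agar. Inhibition zone diameter (mm) was measured after 48 h at 37°C.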

Escherichia coli [24] = test: Antibacterial activity against Escherichia coli K12 PhoU wild type W3110 assessed as cell count in log phase at 100 ug/ml after 3 days; outline: as §4
Escherichia coli [25] = test: Antibacterial activity against Escherichia coli K12 containing deletion deltahipA mutant assessed as cell count in log phase at 100 ug/ml after 5 hrs; outline: as §5
Escherichia coli [26] = test: Antibacterial activity against Escherichia coli K12 PhoU wild type W3110 assessed as cell count in stationary phase at 100 ug/ml after 1 week; outline: as §4

**Q.** For `CCn1cc(C(=O)O)c(=O)c2cc(F)c(N3CCNCC3)cc21` [NORFLOXACIN], which CFU (Escherichia coli [1]) is on record?
**A.** Its CFU is 1.5 10^4/ml.

**Q.** And the inhibition zone (IZ) (Escherichia coli [2])?
**A.** Its inhibition zone (IZ) is 32 mm.

**Q.** What about the MBC (Escherichia coli [3]) of the same compound?
**A.** The MBC was 0.5 µg/mL (≈ 1.57 µM).

**Q.** And the MIC (Escherichia coli [3])?
**A.** Its MIC is 0.125 µg/mL (≈ 0.391 µM).

**Q.** What about the MBC (Escherichia coli [4]) of the same compound?
**A.** Its MBC is 0.5 µg/mL (≈ 1.57 µM).

**Q.** What about the MIC (Escherichia coli [4]) of the same compound?
**A.** Its MIC is 0.125 µg/mL (≈ 0.391 µM).

**Q.** What about the CFU (Escherichia coli [5]) of the same compound?
**A.** The CFU was 0 mL⁻¹.

**Q.** What about the CFU (Escherichia coli [6]) of the same compound?
**A.** Its CFU is 0 mL⁻¹.

**Q.** And the MBC (Escherichia coli [7])?
**A.** Its MBC is 1 µg/mL (≈ 3.13 µM).

**Q.** And the MIC (Escherichia coli [7])?
**A.** The MIC was 0.5 µg/mL (≈ 1.57 µM).

**Q.** And the inhibition zone (IZ) (Escherichia coli [8])?
**A.** The inhibition zone (IZ) was 40 mm.

**Q.** What about the CFU (Escherichia coli [9]) of the same compound?
**A.** Its CFU is 6 10^8/ml.

**Q.** And the MBC (Escherichia coli [10])?
**A.** The MBC was 1 µg/mL (≈ 3.13 µM).

**Q.** What about the MIC (Escherichia coli [10]) of the same compound?
**A.** The MIC was 0.5 µg/mL (≈ 1.57 µM).

**Q.** And the CFU (Escherichia coli [11])?
**A.** The CFU was 1 10^8/ml.

**Q.** What about the CFU (Escherichia coli [12]) of the same compound?
**A.** The CFU was 0 mL⁻¹.

**Q.** With `CC1(C)S[C@@H]2[C@H](NC(=O)[C@H](N)c3ccccc3)C(=O)N2[C@H]1C(=O)O` [AMPICILLIN] as the compound, how does the CFU (Escherichia coli [13]) read?
**A.** Its CFU is 1 10^7/ml.

**Q.** What about the CFU (Escherichia coli [14]) of the same compound?
**A.** Its CFU is 3 10^3/ml.

**Q.** And the CFU (Escherichia coli [15])?
**A.** The CFU was 1 10^2/ml.

**Q.** And the CFU (Escherichia coli [16])?
**A.** The CFU was 1 10^2/ml.

**Q.** And the CFU (Escherichia coli [17])?
**A.** The CFU was 4 10^9/ml.

**Q.** What about the MBC (Escherichia coli [3]) of the same compound?
**A.** The MBC was 6.25 µg/mL (≈ 17.9 µM).

**Q.** And the MIC (Escherichia coli [3])?
**A.** Its MIC is 1.5 µg/mL (≈ 4.29 µM).

**Q.** What about the MBC (Escherichia coli [4]) of the same compound?
**A.** The MBC was 6.25 µg/mL (≈ 17.9 µM).

**Q.** And the MIC (Escherichia coli [4])?
**A.** Its MIC is 1.5 µg/mL (≈ 4.29 µM).

**Q.** And the MBC (Escherichia coli [7])?
**A.** The MBC was 12.5 µg/mL (≈ 35.8 µM).

**Q.** And the MIC (Escherichia coli [7])?
**A.** The MIC was 3.1 µg/mL (≈ 8.87 µM).

**Q.** What about the inhibition zone (IZ) (Escherichia coli [18]) of the same compound?
**A.** Its inhibition zone (IZ) is 45 mm.

**Q.** What about the CFU (Escherichia coli [19]) of the same compound?
**A.** Its CFU is 2 10^8/ml.

**Q.** And the CFU (Escherichia coli [20])?
**A.** The CFU was 1.8 10^9/ml.

**Q.** What about the CFU (Escherichia coli [21]) of the same compound?
**A.** Its CFU is 1.7 10^9/ml.

**Q.** And the inhibition zone (IZ) (Escherichia coli [22])?
**A.** Its inhibition zone (IZ) is 40 mm.

**Q.** And the MBC (Escherichia coli [10])?
**A.** Its MBC is 12.5 µg/mL (≈ 35.8 µM).

**Q.** And the MIC (Escherichia coli [10])?
**A.** The MIC was 3.1 µg/mL (≈ 8.87 µM).

**Q.** What about the inhibition zone (IZ) (Escherichia coli [23]) of the same compound?
**A.** Its inhibition zone (IZ) is 21 mm.

**Q.** And the CFU (Escherichia coli [24])?
**A.** The CFU was 0 mL⁻¹.

**Q.** And the CFU (Escherichia coli [25])?
**A.** The CFU was 1 10^4/ml.

**Q.** What about the CFU (Escherichia coli [26]) of the same compound?
**A.** Its CFU is 5 10^6/ml.
